Measurements from different studies.
Each line is one published result; the experiments were not run side by side.
EGFR del747-750/T751S: Epidermal growth factor receptor (EGFR, Homo sapiens, UniProt P00533, del747-750/T751S)
EGFR A750P/del747-749: Epidermal growth factor receptor (EGFR, Homo sapiens, UniProt P00533, A750P/del747-749)
EGFR del746-750: Epidermal growth factor receptor (EGFR, Homo sapiens, UniProt P00533, del746-750)
EGFR G719C: Epidermal growth factor receptor (EGFR, Homo sapiens, UniProt P00533, G719C)
EGFR L861Q: Epidermal growth factor receptor (EGFR, Homo sapiens, UniProt P00533, L861Q)
EGFR L858R: Epidermal growth factor receptor (EGFR, Homo sapiens, UniProt P00533, L858R)
EGFR: Epidermal growth factor receptor (EGFR, Homo sapiens, UniProt P00533)
EGFR del747-752/P753S: Epidermal growth factor receptor (EGFR, Homo sapiens, UniProt P00533, del747-752/P753S)
EGFR T790M: Epidermal growth factor receptor (EGFR, Homo sapiens, UniProt P00533, T790M)
EGFR G719S: Epidermal growth factor receptor (EGFR, Homo sapiens, UniProt P00533, G719S)
EGFR L858R/T790M: Epidermal growth factor receptor (EGFR, Homo sapiens, UniProt P00533, L858R/T790M)

O=C(c1ccc(Nc2nccc(-c3cc4ccccc4s3)n2)cc1)N1CCC(N2CCCC2)CC1 — remaining binding (EGFR del747-750/T751S; binding; competition with immobilised ligand; 1 µM): 82%
CN([C@@H]1CCc2c(CC(=O)O)c3ccccc3n2C1)S(=O)(=O)c1ccc(F)cc1 — remaining binding (EGFR A750P/del747-749; cell-free assay; competition with immobilised ligand; 1 µM): 100%
Cc1cnn2ncc(-c3ccnc(N(C)C)n3)c2c1 — remaining binding (EGFR del746-750; binding; 1 µM): 100%
COc1cnc(Nc2cccc(S(N)(=O)=O)c2)nc1N1CCN(c2ccccc2)C(=O)C1 — remaining binding (EGFR G719C; binding; competition with immobilised ligand; 1 µM): 100%
O=C(NCC1CCOCC1)c1n[nH]cc1NC(=O)c1c(F)cccc1F — remaining binding (EGFR G719C; binding; competition with immobilised ligand; 1 µM): 100%
CN(C)c1ncc(F)c(-c2cnn3ncccc23)n1 — remaining binding (EGFR L861Q; binding; 1 µM): 100%
CS(=O)(=O)NCC[C@H](NC(=O)c1cncc2c1cnn2-c1ccc(F)cc1)c1ccnc(S(C)(=O)=O)c1 — remaining binding (EGFR L858R; cell-free assay; competition with immobilised ligand; 1 µM): 83%
O=C(NCCCN1CCOCC1)c1ccc(Nc2nccc(-c3cc4ccccc4s3)n2)cc1 — remaining binding (EGFR; binding; competition with immobilised ligand; 1 µM): 87%
C[C@@H]1CN(c2ccc3ncc(-c4ccc5[nH]nc(C6CC6)c5c4)n3n2)C[C@H](C)O1 — remaining binding (EGFR; binding; competition with immobilised ligand; 50 nM): 60%
O=C(Nc1c[nH]nc1C(=O)NC1CCNCC1)c1cc(F)cc(F)c1 — remaining binding (EGFR del747-752/P753S; binding; competition with immobilised ligand; 1 µM): 100%
Cc1cnc(Nc2ccc(C(=O)N3CCC(N4CCCC4)CC3)cc2)nc1-c1cc2ccccc2s1 — remaining binding (EGFR T790M; binding; competition with immobilised ligand; 1 µM): 56%
CNC(=O)[C@@H]1CC[C@@H](n2c(-c3ccc4cnccc4c3)nc3ccc(C(=O)NCc4cccc(C(N)=O)c4)cc32)C1 — remaining binding (EGFR G719S; binding; competition with immobilised ligand; 1 µM): 100%
CN1CCN(c2ccc(Nc3nccc(-c4cccc([N+](=O)[O-])c4)n3)cc2C(F)(F)F)CC1 — remaining binding (EGFR del746-750; binding; 10 µM): 34%
Nc1ncc2c(n1)-c1c([nH]c3ccc(C#CC4CC4)cc13)CCCC2 — remaining binding (EGFR G719S; binding; competition with immobilised ligand; 1 µM): 98%
F[C@@H]1CCN(c2nccc(-c3cnn4ncccc34)n2)C1 — remaining binding (EGFR L861Q; binding; 1 µM): 93%
CCC(=N\O)/C(C)=C/c1ccc(F)cc1 — remaining binding (EGFR T790M; cell-free assay; competition with immobilised ligand; 1 µM): 100%
CCN1CCN(Cc2ccc(C(=O)Nc3ccc(C)c(Oc4ccc5c(c4)CC(=O)N5)c3)cc2C(F)(F)F)CC1 — remaining binding (EGFR; binding; competition with immobilised ligand; 1 µM): 100%
c1cncc(-c2cccc(Nc3nccc(NC4CCCCC4)n3)c2)c1 — remaining binding (EGFR L858R; binding; competition with immobilised ligand; 10 µM): 58%
CN(c1nccc(-c2cnn3ncccc23)n1)C1CC1 — remaining binding (EGFR L858R; binding; 1 µM): 100%
CN1CCN(c2ccc(Nc3nccc(-c4ccccc4)n3)cc2C(F)(F)F)CC1 — remaining binding (EGFR L861Q; binding; 10 µM): 94%
Cc1c(-c2ccccc2)oc2c(C(=O)OCCN3CCCCC3)cccc2c1=O — remaining binding (EGFR; cell-free assay; competition with immobilised ligand; 10 µM): 88%
O=C(c1ccc(Nc2ncc(Cl)c(-c3ccc(Cl)s3)n2)cc1)N1CCC(N2CCCC2)CC1 — remaining binding (EGFR del747-750/T751S; binding; competition with immobilised ligand; 1 µM): 100%
C[C@@H]1CCN(c2nccc(-c3cnn4ncccc34)n2)C1 — remaining binding (EGFR L861Q; binding; 1 µM): 92%
COc1cnc(Nc2cccc(S(N)(=O)=O)c2)nc1N1CCN(c2ccccc2)CC1 — remaining binding (EGFR L858R/T790M; binding; competition with immobilised ligand; 1 µM): 87%
O=C(NCCCN1CCOCC1)c1ccc(Nc2ncc(Cl)c(-c3ccc(Cl)s3)n2)cc1 — remaining binding (EGFR del746-750; binding; competition with immobilised ligand; 1 µM): 92%
c1ccc(N2CCN(Cc3nc4ccccc4[nH]3)CC2)nc1 — remaining binding (EGFR T790M; cell-free assay; competition with immobilised ligand; 1 µM): 99%
O=C(c1ccc(Nc2ncc(Cl)c(-c3cc4ccccc4s3)n2)cc1)N1CCC(N2CCCC2)CC1 — remaining binding (EGFR del747-752/P753S; binding; competition with immobilised ligand; 1 µM): 79%
N[C@H]1CCN(c2nccc(-c3cnn4ncccc34)n2)C1 — remaining binding (EGFR L858R; binding; 1 µM): 100%
Cc1noc([C@H]2C[C@@H](c3ccc(C(F)(F)F)cc3)CN(C(=O)N3CCS(=O)(=O)C3)C2)n1 — remaining binding (EGFR L858R/T790M; cell-free assay; competition with immobilised ligand; 1 µM): 96%
c1cnn2ncc(-c3ccnc(N4CCC45COC5)n3)c2c1 — remaining binding (EGFR G719C; binding; 1 µM): 100%
O=C(Nc1ccc(Oc2ccc(F)cc2)cc1)N1CCc2ncccc2[C@H]1c1ccc(F)cc1 — remaining binding (EGFR T790M; cell-free assay; competition with immobilised ligand; 1 µM): 87%
COc1ncc2cc3ccccc3nc2c1C#N — remaining binding (EGFR G719C; cell-free assay; competition with immobilised ligand; 5 µM): 2.1%
COc1ccc2c(c1)O[C@H](c1ccc(OC)c(OC)c1)C[C@@H]2NC(=O)C1(c2ccc3c(c2)OC(F)(F)O3)CC1 — remaining binding (EGFR L858R; cell-free assay; competition with immobilised ligand; 1 µM): 100%
O=C(NC1CCC1)c1ccc2nc(-c3cccc(NS(=O)(=O)NCCN4CCCCC4)c3)cn2c1 — remaining binding (EGFR A750P/del747-749; cell-free assay; competition with immobilised ligand; 10 µM): 100%
C[C@@H](c1cccc(C#N)c1)n1cc(Cl)cc(C(N)=O)c1=N — remaining binding (EGFR del746-750; cell-free assay; competition with immobilised ligand; 1 µM): 93%
CN(C)c1nccc(-c2cnn3ncccc23)n1 — remaining binding (EGFR T790M; binding; 1 µM): 100%
